Screening data from PubChem BioAssay.
Myeloid diff 2 – myeloid differentiation induction; AID 624256; ER-HoxA9 myeloid progenitors, lysozyme-GFP differentiation, flow cytometry; 360,000 tested, 1% active; calls only at 10 µM;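 active = normalized GFP-positive differentiation at or above the plate's own cutoff, the solvent-only control mean plus 3 SD; inconclusive = no clear call, values can overlap the other calls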;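 note: cells exposed to compound for four days before flow analysis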
XiGFP reactiv – X-chromosome reactivation activator | XiGFP mouse fibroblasts, % GFP-positive cells imaging, 3 d; cells co-treated with 5-aza-dC sensitizer; scaled so ellipticine positive control = 100% | activation, % at 7.58 µM | 360,000 tested, 0.055% active | AID 743238;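 active = mean normalized replicate activation at least 10% and every replicate at or above 10%; inconclusive = only one of the two criteria met; inactive = mean below 10% and not all replicates reach 10%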
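assay system = SV40-immortalized XiGFP fibroblast cells, line 68-5-11 | buffer or medium = DMEM plus 5-aza-dC sensitizer | doses = single-point pinned compound dosing | times = 3-day compound exposure, then 15 min fixation at room temperature | benchmarks = positive control ellipticine, 6 µM final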
ABCB6 inh 2 – human ABCB6 transporter inhibition. Q9NP58. K562-ABCB6 porphyrin accumulation, flow cytometry, 1 h; hits give low values. fluorescence ratio to DMSO, % at 10 µM. 360,000 tested, 0.19% active;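 active = fluorescence ratio to DMSO below 75%, the collection mean minus 3 SD; inconclusive = too few cells collected in the well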;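 note: signal is porphyrin accumulated inside mitochondria; lower ratio means ABCB6 inhibition with less porphyrin fluorescence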
Target sequence (Q9NP58 whole entry, looked up): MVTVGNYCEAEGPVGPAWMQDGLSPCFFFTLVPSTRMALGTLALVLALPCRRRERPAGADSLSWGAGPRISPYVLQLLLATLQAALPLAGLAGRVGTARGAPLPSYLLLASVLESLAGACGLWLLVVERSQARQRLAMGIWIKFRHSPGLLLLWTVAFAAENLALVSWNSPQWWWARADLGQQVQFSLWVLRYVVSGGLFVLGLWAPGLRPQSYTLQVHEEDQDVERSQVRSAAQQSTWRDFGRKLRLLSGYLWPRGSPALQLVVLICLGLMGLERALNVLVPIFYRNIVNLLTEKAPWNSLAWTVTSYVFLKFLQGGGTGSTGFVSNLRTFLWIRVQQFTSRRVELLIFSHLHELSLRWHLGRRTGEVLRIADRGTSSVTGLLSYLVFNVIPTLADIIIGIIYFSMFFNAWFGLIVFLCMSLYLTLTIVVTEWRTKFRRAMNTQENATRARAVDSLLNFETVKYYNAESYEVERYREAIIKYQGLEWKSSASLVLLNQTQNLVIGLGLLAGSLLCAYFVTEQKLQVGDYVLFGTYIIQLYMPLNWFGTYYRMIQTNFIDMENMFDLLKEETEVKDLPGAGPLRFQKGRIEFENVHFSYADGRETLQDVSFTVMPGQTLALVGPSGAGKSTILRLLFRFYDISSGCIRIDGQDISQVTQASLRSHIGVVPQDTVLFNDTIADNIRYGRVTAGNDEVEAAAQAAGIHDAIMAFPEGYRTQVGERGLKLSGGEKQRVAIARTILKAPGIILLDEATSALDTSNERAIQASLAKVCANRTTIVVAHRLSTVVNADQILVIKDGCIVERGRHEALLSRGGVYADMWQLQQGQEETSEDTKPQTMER
Each line names hits and unclear results; the compound was inactive in the other large screens. Many of the other results were omitted from the sample, so hits are more common in it than they were.

Cc1ccccc1-c1ccc([C@@H]2[C@H](CO)N3CCCCN(C(=O)c4cccnc4)C[C@@H]23)cc1	none (no result: Myeloid diff 2, ABCB6 inh 2)
C[C@H]1CN([C@@H](C)CO)C(=O)c2cc(C#Cc3ccncc3)cnc2O[C@H]1CN(C)Cc1ccncc1	none (no result: Myeloid diff 2, ABCB6 inh 2)
CCC(=O)N1C[C@@H](C)[C@H](OC)CN(C)C(=O)c2ccc(NC(=O)c3ccccc3)cc2OC[C@@H]1C	none (no result: Myeloid diff 2, ABCB6 inh 2)
COc1ccc2c3c(n(C)c2c1)[C@@H](CO)N(Cc1ccncc1)CC31CN(C(=O)NC(C)C)C1	none (no result: Myeloid diff 2, ABCB6 inh 2)
CCS(=O)(=O)Nc1ccc2c(c1)C(=O)N(C)C[C@@H](OC)[C@H](C)CN(C(=O)COC)[C@H](C)CO2	none (no result: Myeloid diff 2, ABCB6 inh 2)
COc1ccc(S(=O)(=O)N(C)CC(=O)NCc2ccco2)cc1Cl	Myeloid diff 2 active
CC=Cc1ccc2n(c1=O)C[C@@H]1[C@@H](CO)[C@H](C(=O)N3CCCCC3)N(CC3CC3)[C@H]21 (mixture of isomers)	none (no result: Myeloid diff 2, ABCB6 inh 2)
O=C(NCCc1ccccc1F)c1cccc2cccnc12	Myeloid diff 2 active
CO[C@H]1CN(C)C(=O)c2ccc(NC(C)=O)cc2OC[C@H](C)N(C(=O)C2CCC2)C[C@@H]1C	none (no result: Myeloid diff 2, ABCB6 inh 2)
C[C@H](CO)N1C[C@H](C)[C@@H](CN(C)C(=O)Nc2ccc(C(F)(F)F)cc2)Oc2c(NC(=O)C3CCOCC3)cccc2C1=O	none (no result: Myeloid diff 2, ABCB6 inh 2)
CCOc1ncccc1C(=O)NC(C)CCc1ccccc1 (stereo not given)	Myeloid diff 2 active
FC(F)(F)c1nnc2ccc(-n3ccnc3)nn12	none
C[C@H]1CN([C@@H](C)CO)C(=O)c2cccc(NC(=O)C3CC3)c2O[C@H]1CN(C)C(=O)NC1CCCCC1	none (no result: Myeloid diff 2, ABCB6 inh 2)
C[C@H]1CN([C@@H](C)CO)C(=O)Cc2cc(NC(=O)CCCCCC(=O)Nc3ccccc3N)ccc2O[C@@H]1CN(C)C(=O)Nc1ccc2c(c1)OCO2	none (no result: Myeloid diff 2, ABCB6 inh 2)
O=C(CN1CCOCC1)Nc1cccc(Br)c1	none (no result: XiGFP reactiv)
Cc1cc(/C=c2\sc3nc4ccccc4n3c2=O)c(C)n1-c1ccc(C(=O)O)cc1	none
O=C(O)c1cc(-c2ccc(/C=C3/SC(=S)N(Cc4ccccc4)C3=O)o2)ccc1Cl	Myeloid diff 2 active
COc1cc(NC(=S)NCCCN2CCOCC2)cc(OC)c1	ABCB6 inh 2 62
COc1ccc(C2=CC3=C(Br)C(=O)C(C)(OC(=O)c4cccs4)C(=O)C3=CO2)cc1 (stereo not given)	none
O=C(Nc1ccc(N2CCCC2)cc1)c1ccc(Br)o1	Myeloid diff 2 active (no result: XiGFP reactiv)
Cc1cc(Br)ccc1SCC(=O)OCC(=O)NC1CC1	Myeloid diff 2 active
CN(C)S(=O)(=O)c1cccc(NC(=O)c2cccc(NS(=O)(=O)c3ccccc3)c2)c1	none
O=[N+]([O-])c1cccn2cc(-c3ccc(Br)cc3)nc12	Myeloid diff 2 active
Cn1c(-c2ccccc2[N+](=O)[O-])[n+](C)c2ccccc21	Myeloid diff 2 active
COc1ccc(N2CCN(C(=O)COC(=O)Cc3cccc(OC)c3)CC2)cc1	none
O=C(C[C@H]1CC[C@H](NC(=O)Nc2ccc3c(c2)OCO3)[C@@H](CO)O1)NCc1ccc(Cl)cc1	none (no result: Myeloid diff 2, ABCB6 inh 2)
COc1ccc(-c2nnc(N)s2)cc1	none (no result: XiGFP reactiv)
COc1ccc(NC(=S)N2CCC(NC(=O)c3ccc(OC)cc3)CC2)cc1	ABCB6 inh 2 74 (no result: XiGFP reactiv)
COC(=O)C(=O)C/C(=N/Nc1ncnc2ccccc12)c1ccc(Cl)cc1	Myeloid diff 2 active
COc1cccc(CN2CC3(CN(C(=O)Nc4c(C)noc4C)C3)c3c([nH]c4cc(OC)ccc34)[C@H]2CO)c1	none (no result: Myeloid diff 2, ABCB6 inh 2)
CCOC(=O)c1cnc2ccc(OC)cc2c1Nc1ccc2c(c1)OCCO2	none (no result: XiGFP reactiv)
COc1ccc(CN(C)C[C@H]2Oc3ccc(NS(=O)(=O)c4cccs4)cc3C(=O)N([C@H](C)CO)C[C@@H]2C)cc1	none (no result: Myeloid diff 2, ABCB6 inh 2)
C[C@@H]1CN([C@H](C)CO)C(=O)c2cc(-c3cccc(F)c3)cnc2O[C@H]1CN(C)S(=O)(=O)c1cccc(F)c1	none (no result: Myeloid diff 2, ABCB6 inh 2)
O=C(COC(=O)c1ccc([N+](=O)[O-])s1)NCc1ccccc1	none (no result: XiGFP reactiv)
CO[C@H](CN(C)S(=O)(=O)c1cccc(Cl)c1)[C@H](C)CN([C@H](C)CO)S(=O)(=O)c1cccc(Cl)c1	none (no result: Myeloid diff 2, ABCB6 inh 2)
CC(C)NC(=O)Nc1ccc2c(c1)C(=O)N([C@H](C)CO)C[C@@H](C)[C@@H](CN(C)Cc1ccc(C(F)(F)F)cc1)O2	none (no result: Myeloid diff 2, ABCB6 inh 2)
Cc1cccc(CS(=O)(=O)c2ncc(Cl)c(C(=O)NCc3ccccc3)n2)c1	none
CCN(CC(=O)Nc1c(C(=O)OC)[nH]c2ccc(Cl)cc12)c1ccc2c(c1)OCO2	Myeloid diff 2 active (no result: XiGFP reactiv)
O=C1C(Cl)=C(N2CCN(c3ccccc3[N+](=O)[O-])CC2)C(=O)c2ccccc21	Myeloid diff 2 inconclusive, XiGFP reactiv 35
C[C@H]1CN([C@@H](C)CO)C(=O)c2cc(C#CC3CCCCC3)cnc2O[C@H]1CN(C)S(=O)(=O)c1ccc(F)cc1	none (no result: Myeloid diff 2, ABCB6 inh 2)
COc1ccc(NC(=O)N(C)C[C@@H]2OCCCC[C@H](C)Oc3ccc(NC(=O)CCC(F)(F)F)cc3C(=O)N([C@H](C)CO)C[C@@H]2C)cc1	none (no result: Myeloid diff 2, ABCB6 inh 2)
CC1CCc2nc(N)c(C#N)c(-c3ccncc3)c2C1 (stereo not given)	Myeloid diff 2 active (no result: XiGFP reactiv)
CC(=O)Nc1ccc(NC(=O)c2cc(S(=O)(=O)N3CCCCC3)ccc2N2CCOCC2)cc1	none
COc1ccccc1CNC(=O)C[C@@H]1CC[C@H]2[C@@H](COC[C@@H](O)CN2C(=O)Nc2ccc(Cl)cc2)O1	none (no result: Myeloid diff 2, ABCB6 inh 2)
COc1ccc2c3c([nH]c2c1)[C@@H](CO)N(Cc1ccccc1F)CC31CCN(S(C)(=O)=O)CC1	none (no result: Myeloid diff 2, ABCB6 inh 2)
COC(=O)c1cc2c(cc1NC(=O)CSCCc1ccccn1)OCO2	Myeloid diff 2 active (no result: XiGFP reactiv)
O=C(C1CCC(CNc2nc(=S)[nH]c3ccccc23)CC1)N1CCN(c2ccccn2)CC1 (stereo not given)	Myeloid diff 2 active (no result: XiGFP reactiv)
CCN1CCN(C2=CC3=CC(=C(C#N)C#N)CCC3CC2)CC1 (stereo not given)	Myeloid diff 2 active (no result: XiGFP reactiv)
CN(CCCC(=O)NCc1ccco1)S(=O)(=O)c1ccccc1	Myeloid diff 2 active (no result: XiGFP reactiv)
COc1cccc(CN2CCC2(C)C(=O)Nc2cccc3cccnc23)c1OC (stereo not given)	none
COc1cccc(C#Cc2ccc3c(c2)O[C@@H](CN(C)C)[C@H](C)CN([C@H](C)CO)S3(=O)=O)c1	none (no result: Myeloid diff 2, ABCB6 inh 2)
Cc1ccc(/C(=N\S(=O)(=O)c2ccc(Br)cc2)Nc2ccccc2C)cc1	none
CN(C)C(=O)[C@H]1[C@H](CO)[C@H]2Cn3c(cccc3=O)[C@H]2N1CC1CCCCC1	none (no result: Myeloid diff 2, ABCB6 inh 2)
COc1cccc(NC(=S)NCCN2CCOCC2)c1	none
CCCNC(=O)C[C@@H]1C[C@@H]2c3cc(NC(=O)Cc4ccncc4)ccc3O[C@@H]2[C@@H](CO)O1	none (no result: Myeloid diff 2, ABCB6 inh 2)
Cn1c2ccccc2c(=O)c2ccc(NCCc3cccs3)cc21	Myeloid diff 2 active
Cc1noc(C)c1S(=O)(=O)Nc1cccc2c1O[C@@H](CN(C)Cc1ccc(C(=O)Nc3ccccc3N)cc1)[C@@H](C)CN([C@@H](C)CO)C2=O	none (no result: Myeloid diff 2, ABCB6 inh 2)
CC(NCCCOc1cccc2ccccc12)c1ccccc1 (stereo not given)	none
O=S(=O)(NCC1COc2ccccc2O1)c1ccc2ccccc2c1 (stereo not given)	none
CCOC(=O)CSc1nc(C)c2cccc(C)c2n1	none
c1ccc(-c2csc3nnc(SCc4ccc5c(c4)OCO5)n23)cc1	Myeloid diff 2 active
